# Data: ChEMBL document CHEMBL1275525, “Activity of hydroxyurea against Leishmania mexicana” (2008)
# The source made the active and inactive calls. The rule behind the calls is not given here.
# How the values were obtained:
# Leishmania mexicana [1] = experiment: Antileishmanial activity against Leishmania mexicana MHOM/MX/00/Tab3 infected in BALB/c mouse macrophage assessed as growth inhibition at 1 ug/ml after 6 days by hemocytometer; type: functional
# Summary of the method: (§1)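 Resident peritoneal macrophages from male BALB/c mice were plated at 10^6 cells/ml and incubated for 24 h at 32°C in 5% CO2. Adherent cells were infected with 10^7 mid-log amastigote-like forms for 48 h at 32°C, then washed. Drug was applied for 6 days at 32°C, then replaced with drug-free medium and shifted to 26°C. Released promastigotes were counted by hemacytometer 6 days later, in triplicate. Inhibition = 100×(Tc−Tp)/Tc versus untreated.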
# Leishmania mexicana [2] = experiment: Antileishmanial activity against Leishmania mexicana MHOM/MX/00/Tab3 infected in BALB/c mouse macrophage assessed as growth inhibition at 10 ug/ml after 6 days by hemocytometer; type: functional; summary of the method: as §1
# Leishmania mexicana [3] = experiment: Antileishmanial activity against Leishmania mexicana MHOM/MX/00/Tab3 infected in BALB/c mouse macrophage assessed as growth inhibition at 25 ug/ml after 6 days by hemocytometer; type: functional, organism-based
# Leishmania mexicana [4] = experiment: Antileishmanial activity against Leishmania mexicana MNYC/BZ/62/M379 infected in BALB/c mouse macrophage assessed as growth inhibition at 1 ug/ml after 6 days by hemocytometer; type: functional; summary of the method: as §1
# Leishmania mexicana [5] = experiment: Antileishmanial activity against Leishmania mexicana MNYC/BZ/62/M379 infected in BALB/c mouse macrophage assessed as growth inhibition at 10 ug/ml after 6 days by hemocytometer; type: functional; summary of the method: as §1
# Leishmania mexicana [6] = experiment: Antileishmanial activity against Leishmania mexicana MNYC/BZ/62/M379 infected in BALB/c mouse macrophage assessed as growth inhibition at 25 ug/ml after 6 days by hemocytometer; type: functional, organism-based
# Leishmania mexicana [7] = experiment: Antileishmanial activity against Leishmania mexicana MNYC/BZ/62/M379 promastigotes at 10 ug/ml after 48 hrs by hemocytometer; type: functional, organism-based
# Leishmania mexicana [8] = experiment: Antileishmanial activity against Leishmania mexicana MHOM/MX/00/Tab3 promastigotes at 10 ug/ml after 48 hrs by hemocytometer; type: functional, organism-based
# Leishmania mexicana [9] = experiment: Antileishmanial activity against Leishmania mexicana MNYC/BZ/62/M379 promastigotes at 100 ug/ml after 48 hrs by hemocytometer; type: functional, organism-based
# Leishmania mexicana [10] = experiment: Antileishmanial activity against Leishmania mexicana MHOM/MX/00/Tab3 promastigotes at 100 ug/ml after 48 hrs by hemocytometer; type: functional, organism-based
# Leishmania mexicana [11] = experiment: Antileishmanial activity against Leishmania mexicana MNYC/BZ/62/M379 promastigotes assessed as survival rate after 6 days by hemocytometer; type: functional
# Summary of the method: (§2)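 Promastigotes were grown cell-free at 26°C in DMEM with 10% heat-inactivated FCS, with drug at 0.01–100 µg/ml. Parasite density was counted by hemacytometer every other day, and the value was taken on day 6. Data were recorded in triplicate, and experiments were run four times.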
# Leishmania mexicana [12] = experiment: Antileishmanial activity against Leishmania mexicana MHOM/MX/00/Tab3 promastigotes assessed as survival rate after 6 days by hemocytometer; type: functional; summary of the method: as §2
# Leishmania mexicana [13] = experiment: Antileishmanial activity against Leishmania mexicana MNYC/BZ/62/M379 promastigotes measured on day 6 by hemocytometer; type: functional; conditions: MNYC/BZ/62/M379, 144 h, read-out: ED50 (the source's name)
# Summary of the method: (§3)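 Promastigotes were cultured cell-free at 26°C in DMEM with 10% heat-inactivated FCS, with hydroxyurea at 0.01-100 µg/ml. Density was counted by hemacytometer every other day, and inhibition versus untreated control was taken on day 6 of culture.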
# Leishmania mexicana [14] = experiment: Antileishmanial activity against Leishmania mexicana MHOM/MX/00/Tab3 promastigotes measured on day 6 by hemocytometer; type: functional; conditions: MHOM/MX/00/Tab3, 144 h, read-out: ED50 (the source's name); summary of the method: as §3
# Leishmania mexicana [15] = experiment: Antileishmanial activity against Leishmania mexicana MHOM/MX/00/Tab3 infected in BALB/c mouse macrophage assessed as growth inhibition at 100 ug/ml after 6 days by hemocytometer; type: functional; conditions: MHOM/MX/00/Tab3, 144 h
# Summary of the method: (§4)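 Peritoneal resident macrophages from male BALB/c mice (20-25 g) were pooled, washed, plated at 10^6 cells/ml, and left to adhere for 24 h at 32°C in 5% CO2. Adherent cells were infected with 10^7 mid-log amastigote-like forms for 48 h, then washed. Drug was given at 0.01-100 µg/ml for 3, 6, 9 or 12 days at 32°C. After removal, plates moved to 26°C; released promastigotes were hemacytometer-counted 6 days later. Inhibition = 100 x (Tc − Tp)/Tc; triplicate.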
# Leishmania mexicana [16] = experiment: Antileishmanial activity against Leishmania mexicana MNYC/BZ/62/M379 infected in BALB/c mouse macrophage assessed as growth inhibition at 100 ug/ml after 6 days by hemocytometer; type: functional; conditions: MNYC/BZ/62/M379, 144 h; summary of the method: as §4
# Leishmania mexicana [17] = experiment: Antileishmanial activity against Leishmania mexicana MHOM/MX/00/Tab3 infected in BALB/c mouse macrophage measured on day 6 by hemocytometer; type: functional; conditions: MHOM/MX/00/Tab3, 144 h, read-out: ED50 (the source's name); summary of the method: as §4
# Leishmania mexicana [18] = experiment: Antileishmanial activity against Leishmania mexicana MNYC/BZ/62/M379 infected in BALB/c mouse macrophage measured on day 6 by hemocytometer; type: functional; conditions: MNYC/BZ/62/M379, 144 h, read-out: ED50 (the source's name); summary of the method: as §4
# Leishmania mexicana [19] = experiment: Cell cycle arrest in Leishmania mexicana assessed as accumulation at G2/M phase at 10 ug/ml after 48 hrs by fluorescence-activated cell sorter; type: functional, organism-based
# Summary of the method: (§5)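 Mid-log promastigotes were exposed 48 h at 26°C to 1, 10 or 100 µg/ml, washed in PBS with 0.02 M EDTA, and fixed in cold methanol for 24 h. They were then stained 20 min at 25°C with RNase I (50 µg/ml) and PI (25 µg/ml), kept on ice, and analysed by FACS for DNA content.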
# Leishmania mexicana [20] = experiment: Cell cycle arrest in Leishmania mexicana assessed as accumulation at G2/M phase at 100 ug/ml after 48 hrs by fluorescence-activated cell sorter; type: functional, organism-based; summary of the method: as §5
# Leishmania mexicana [21] = experiment: Cell cycle arrest in Leishmania mexicana assessed as accumulation at G2/M phase at 1 ug/ml after 48 hrs by fluorescence-activated cell sorter; type: functional, organism-based; summary of the method: as §5
# Leishmania mexicana [22] = experiment: Antileishmanial activity against Leishmania mexicana infected in BALB/c mouse macrophage assessed as growth inhibition at 0.01 ug/ml after 3 days by hemocytometer; type: functional; conditions: 72 h; summary of the method: as §4
# Leishmania mexicana [23] = experiment: Antileishmanial activity against Leishmania mexicana infected in BALB/c mouse macrophage assessed as growth inhibition at 0.01 ug/ml after 12 days by hemocytometer; type: functional; conditions: 288 h; summary of the method: as §4
# Leishmania mexicana [24] = experiment: Antileishmanial activity against Leishmania mexicana infected in BALB/c mouse macrophage assessed as growth inhibition at 0.1 ug/ml after 3 days by hemocytometer; type: functional; conditions: 72 h; summary of the method: as §4
# Leishmania mexicana [25] = experiment: Antileishmanial activity against Leishmania mexicana infected in BALB/c mouse macrophage assessed as growth inhibition at 0.1 ug/ml after 12 days by hemocytometer; type: functional; conditions: 288 h; summary of the method: as §4
# Leishmania mexicana [26] = experiment: Antileishmanial activity against Leishmania mexicana infected in BALB/c mouse macrophage assessed as growth inhibition at 1 ug/ml after 3 days by hemocytometer; type: functional; conditions: 72 h; summary of the method: as §4
# Leishmania mexicana [27] = experiment: Antileishmanial activity against Leishmania mexicana infected in BALB/c mouse macrophage assessed as growth inhibition at 1 ug/ml after 12 days by hemocytometer; type: functional; conditions: 288 h; summary of the method: as §4
# Leishmania mexicana [28] = experiment: Antileishmanial activity against Leishmania mexicana infected in BALB/c mouse macrophage assessed as growth inhibition at 10 ug/ml after 3 days by hemocytometer; type: functional; conditions: 72 h; summary of the method: as §4
# Leishmania mexicana [29] = experiment: Antileishmanial activity against Leishmania mexicana infected in BALB/c mouse macrophage assessed as growth inhibition at 10 ug/ml after 12 days by hemocytometer; type: functional; conditions: 288 h; summary of the method: as §4
# Leishmania mexicana [30] = experiment: Antileishmanial activity against Leishmania mexicana infected in BALB/c mouse macrophage assessed as growth inhibition at 100 ug/ml after 3 days by hemocytometer; type: functional, organism-based; summary of the method: as §4
# Leishmania mexicana [31] = experiment: Antileishmanial activity against Leishmania mexicana promastigotes assessed as parasite burden at 1 ug/ml after 8 days by hemacytometer
# Leishmania mexicana [32] = experiment: Antileishmanial activity against Leishmania mexicana promastigotes assessed as parasite burden at 10 ug/ml after 8 days by hemacytometer
# Leishmania mexicana [33] = experiment: Antileishmanial activity against Leishmania mexicana promastigotes assessed as parasite burden at 100 ug/ml after 8 days by hemacytometer
molecule,measurement,setting,value
MEGLUMINE ANTIMONATE,inhibition,Leishmania mexicana [1],32%
same,inhibition,Leishmania mexicana [2],54%
same,inhibition,Leishmania mexicana [3],77%
same,inhibition,Leishmania mexicana [4],33%
same,inhibition,Leishmania mexicana [5],69%
same,inhibition,Leishmania mexicana [6],93%
NC(=O)NO [HYDROXYUREA],Activity,Leishmania mexicana [7],Active
same,Activity,Leishmania mexicana [8],Active
same,Activity,Leishmania mexicana [9],Active
same,Activity,Leishmania mexicana [10],Active
same,Survival,Leishmania mexicana [11],11.6%
same,Survival,Leishmania mexicana [12],3.1%
same,EC50,Leishmania mexicana [13],0.05 µg/mL
same,EC50,Leishmania mexicana [14],0.05 µg/mL
same,inhibition at 1 µg/mL,"Leishmania mexicana [1]; MHOM/MX/00/Tab3, 144 h",96%
same,inhibition at 10 µg/mL,"Leishmania mexicana [2]; MHOM/MX/00/Tab3, 144 h",100%
same,inhibition at 100 µg/mL,Leishmania mexicana [15],100%
same,inhibition at 1 µg/mL,"Leishmania mexicana [4]; MNYC/BZ/62/M379, 144 h",94%
same,inhibition at 10 µg/mL,"Leishmania mexicana [5]; MNYC/BZ/62/M379, 144 h",100%
same,inhibition at 100 µg/mL,Leishmania mexicana [16],100%
same,EC50,Leishmania mexicana [17],0.015 µg/mL
same,EC50,Leishmania mexicana [18],0.015 µg/mL
same,Activity,Leishmania mexicana [19],Active
same,Activity,Leishmania mexicana [20],Active
same,Activity,Leishmania mexicana [21],inactive
same,inhibition at 0.01 µg/mL,Leishmania mexicana [22],44%
same,inhibition at 0.01 µg/mL,Leishmania mexicana [23],67%
same,inhibition at 0.1 µg/mL,Leishmania mexicana [24],72%
same,inhibition at 0.1 µg/mL,Leishmania mexicana [25],85%
same,inhibition at 1 µg/mL,Leishmania mexicana [26],87%
same,inhibition at 1 µg/mL,Leishmania mexicana [27],94%
same,inhibition at 10 µg/mL,Leishmania mexicana [28],93%
same,inhibition at 10 µg/mL,Leishmania mexicana [29],98%
same,inhibition,Leishmania mexicana [30],Active
same,Activity,Leishmania mexicana [31],8.5 ×10⁶ /ml
same,Activity,Leishmania mexicana [32],4.3 ×10⁶ /ml
same,Activity,Leishmania mexicana [33],0 mL⁻¹
